In publication PMC4200025 (International Journal of Nanomedicine, 2014):

Assays:
Format in all cases: in vivo
[1] = Two-compartment pharmacokinetic analysis of plasma data; conditions: ND4 Swiss Webster, mouse, iv, 0.24 mg/kg, distribution half-life, mice, IV 0.24 mg/kg dye, two-compartment model
[2] = Organ dye content 24 hours after IV injection; conditions: mice
Outline: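 ND4 Swiss Webster mice (25–30 g, n=3 per group) were anaesthetised with IP pentobarbital (40 mg/kg). They received 0.24 mg/kg dye (conjugate dosed by dye content) via the tail vein. At 24 h, organs were dissected, minced, homogenised and extracted in DMSO for 4 h, then centrifuged at 9,000 rpm for 15 min. Supernatant fluorescence was read against a DMSO calibration curve (785 nm excitation) and normalised to organ mass.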

[3] = Plasma dye concentration after IV injection; conditions: mice, 24 hours after IV injection

Structure (SMILES): CC1(C)C(/C=C/C=C/C=C/C=C2\N(CCCCS(=O)(=O)O)c3ccc4ccccc4c3C2(C)C)=[N+](CCCCS(=O)(=O)[O-])c2ccc3ccccc3c21 [ICG, indocyanine green]
- half-life [1]: ~3.06 min
- organ dye content, kidneys [2]: at background level
- organ dye content, lungs [2]: at background level
- overall recovered percentage of injected dose (plasma plus organs) [3]: 2.6%
- recovered percentage of injected dose in plasma [3]: 0.8%
